MPTP block – blocks calcium-induced mitochondrial swelling | isolated mouse mitochondria, Ca2+ swelling absorbance, 30 min | hit rate 1.4% among 360,000 | inhibition, % at 10 µM;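 active = inhibition of 50% or more, scaled per plate between neutral and stimulator controls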
ADAM17 inh – ADAM17 inhibition, QFRET primary screen. P78536. recombinant ADAM17, EDANS/DABCYL FRET peptide cleavage. inhibition, % at 6.95 µM. hit rate 0.83% among 370,000;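 active = inhibition above the mean of compounds lying between control limits plus 3 SD, set per campaign, cut at about 8.5% in these data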
Target sequence (P78536 215-824 limits assumed): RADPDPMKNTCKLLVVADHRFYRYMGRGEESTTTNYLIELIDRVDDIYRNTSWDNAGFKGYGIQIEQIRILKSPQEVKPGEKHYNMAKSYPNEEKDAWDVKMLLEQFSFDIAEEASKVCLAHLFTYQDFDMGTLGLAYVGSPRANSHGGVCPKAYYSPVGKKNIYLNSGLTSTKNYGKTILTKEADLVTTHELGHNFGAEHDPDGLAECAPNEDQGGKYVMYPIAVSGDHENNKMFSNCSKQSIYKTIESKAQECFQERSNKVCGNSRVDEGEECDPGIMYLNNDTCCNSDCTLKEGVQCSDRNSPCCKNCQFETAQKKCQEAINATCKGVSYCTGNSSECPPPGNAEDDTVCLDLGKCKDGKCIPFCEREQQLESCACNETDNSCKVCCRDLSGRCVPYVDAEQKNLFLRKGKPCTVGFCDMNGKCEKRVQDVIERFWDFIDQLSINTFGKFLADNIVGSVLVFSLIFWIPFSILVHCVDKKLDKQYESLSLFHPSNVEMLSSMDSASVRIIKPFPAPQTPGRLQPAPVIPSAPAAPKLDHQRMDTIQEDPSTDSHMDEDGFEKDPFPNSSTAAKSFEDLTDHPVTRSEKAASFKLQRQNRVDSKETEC
SKN-1 block – C. elegans SKN-1 inhibition | C. elegans VP596 Pgst-4::GFP/RFP ratio, acrylamide-induced, 24 h | inhibition, % at 21.8 µM | hit rate 0.49% among 360,000 | AID 624304;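 active = interference check ratio from 0.5 to 1.5 plus GFP to RFP signal ratio inhibition reaching or exceeding a fixed threshold, cut at about 30% in these data, passing the limit was not always enough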
ADAM10 inh – ADAM10 inhibition, QFRET primary screen | O14672 | recombinant ADAM10, EDANS/DABCYL FRET peptide cleavage, 3 h | inhibition, % at 7 µM | hit rate 0.62% among 370,000;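 active = inhibition above a per-campaign cutoff equal to the mean of compounds falling between control-based bounds plus 3 SD, cut at about 20% in these data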
GRIN3A LBD mod – modulators (binders) of human NR3A ligand-binding domain | NR3A LBD differential scanning fluorimetry, Tm shift; 0% = protein alone, 100% = glycine-bound protein | Tm shift relative to glycine control, % at 25 µM | hit rate 2.5% among 340,000;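 active = melting temperature shift of at least 10% of the positive control shift, at one fixed dose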
MT1-MMP act inh – blocks activation of human MT1-MMP | HT1080 RFP-PRO-GFP cells, GFP/RFP ratio fluorescence, overnight; percent of plate control window, DMSO zero | GFP/RFP ratio change, % at 20 µM | P50281 | hit rate 0.061% among 360,000;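 active = GFP/RFP ratio change of at least 30% with cell ATP level not reduced by more than half and red fluorescence within 50% of control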
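Read-out: GFP/RFP fluorescence ratio; Test system: RFP-PRO-GFP reporter HT1080 cells; Compound dosing: single-point 20 µM compound, 1% DMSO; Times: overnight compound exposure at 37 °C.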
ADAM10 confirm – human ADAM10 inhibition, confirmation; AID 743208; ADAM10 QFRET peptide cleavage, EDANS fluorescence; hit rate 1% among 2,100; inhibition, % at 6.95 µM; shares compounds with ADAM10 inh;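 active = inhibition above about 20% chosen separately for each screening run, limit read from the data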
ADAM17 counter – ADAM17 inhibition, counter-screen for ADAM10 exosite hits. shares compounds with ADAM10 inh. ADAM17 QFRET peptide cleavage, EDANS fluorescence. inhibition, % at 6.95 µM. hit rate 0.5% among 2,100;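 active = mean triplicate inhibition above the solvent-only control wells' mean plus 3 SD, cut at about 12% in these data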
ADAM10 ctr – ADAM10 inhibition, counter-screen for ADAM17 exosite hits. recombinant ADAM10, EDANS/DABCYL FRET peptide cleavage, 3 h. inhibition, % at 6.95 µM. AID 743256. shares compounds with ADAM17 inh. hit rate 47% among 2,900;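 active = mean inhibition over the triplicate runs exceeds the activity threshold set in the earlier primary screen, cut at about 20% in these data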
ADAM17 confirm – confirmation of inhibitors of human ADAM17; recombinant ADAM17, EDANS/DABCYL QFRET peptide cleavage; AID 743257; inhibition, % at 6.95 µM; hit rate 65% among 2,900; shares compounds with ADAM17 inh;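 active = mean inhibition across replicates above the hit cutoff set in the primary screen, cut at about 8.5% in these data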
Hits are given with their value; n = inactive; x = not tested or not shown; ! = not confirmed by another sample. Shown are actives, neighbours in structure and some others; about 4.7% of the full set was active somewhere.

SMILES	MPTP block	ADAM17 inh	SKN-1 block	ADAM10 inh	GRIN3A LBD mod	MT1-MMP act inh	ADAM10 confirm	ADAM17 counter	others
COc1ccc(-c2noc(-c3ccccc3C(=O)Nc3cccc(OC)c3)n2)cc1	n	n	n	25	n	n	n	n
NC(=O)CC(NC(=O)c1ccc(Br)cc1)c1ccc(N2CCCCCCC2)c([N+](=O)[O-])c1 (configuration not stated)	n	10	n	23	n	n	n	n	ADAM10 ctr=22;ADAM17 confirm=12
COc1cc(/C=N/O)cc(Br)c1OCc1ccc(Cl)cc1	n	8.9	n	21.4	n	n	n	n	ADAM10 ctr=21.0;ADAM17 confirm=10.7
Cc1cccc(C(=O)NCC(=O)OCC(=O)N2CCCCC2)c1	n	n	n	n	n	n	x	x
CCOC(=O)C1CCCN(C(=O)COc2ccc(S(=O)(=O)N3CCOCC3)cc2)C1 (configuration not stated)	n	n	n	n	n	n	x	x
CC[C@@]12C(=O)N(c3cccc(Br)c3)C(=O)N1[C@H](c1cccc(C)c1)[C@@H]1C(=O)N(Cc3ccccc3)C(=O)[C@@H]12	n	n	n	20.7	n	n	n	n
O=C(CNCc1cccnc1)Nc1cc(C(F)(F)F)ccc1N1CCOCC1	n	n	n	n	n	n	x	x
Cc1cccc(-n2cc(CN(C)Cc3nccn3C)c(-c3cccc(F)c3)n2)c1	n	10.6	n	24.0	n	n	n	n	ADAM10 ctr=n;ADAM17 confirm=10.1
O=C(Nc1nnc([C@@H]2C[C@H](O)[C@@H](CO)O2)s1)Nc1cccc2ccccc12	n	n	n	n	x	n	x	x
COc1ccc(NC(=O)CN(C)C(=O)c2cn(-c3ccccc3)nc2-c2ccc(Cl)cc2)cc1	n	10	n	20	27	n	n	n	ADAM10 ctr=38;ADAM17 confirm=18
COc1cc([N+](=O)[O-])ccc1NC(=O)CCCOc1cccc(C)c1C	n	11.8	n	21.7	n	n	n	n	ADAM10 ctr=n;ADAM17 confirm=10.5
COc1ccc(CNC(=O)CN(Cc2ccccc2)S(=O)(=O)c2ccc(Cl)cc2)cc1	n	20.9	n	28.9	n	n	n	n	ADAM10 ctr=n;ADAM17 confirm=10.2
CC(O)(c1ccc(F)c(F)c1)c1nc(-c2cc3ccccc3o2)cs1 (configuration not stated)	n	9.6	n	27.2	x	n	n	n	ADAM10 ctr=36.4;ADAM17 confirm=18.1
COc1cc(NC(=O)c2cnc(N)s2)cc(C(=O)Nc2cccc(C(F)(F)F)c2)c1	n	9.8!	n	19.9!	36.7	n	n	n	ADAM10 ctr=22.2;ADAM17 confirm=14.0
O=C(Nc1cccc(C(F)(F)F)c1)c1cccnc1NCCO	n	n	n	n	n	n	x	x
O=C(COC(=O)Cc1c[nH]c2ccccc12)Nc1cccc(Br)c1	n	11	n	26	x	n	n	n	ADAM10 ctr=n;ADAM17 confirm=8.9
COC(=O)c1ccccc1OCCCN(C)C	n	n	n	n	n	n	x	x
CCN(CC)S(=O)(=O)c1ccc(OC)c(NC(=O)c2cn(CC)c3nc(C)ccc3c2=O)c1	n	n	n	n	n	n	x	x
CC(C)(C)c1ccc(/C=N/OCC(=O)NCc2ccc(F)cc2)cc1	n	13.1	n	28.3	n	n	n	n	ADAM10 ctr=22.0;ADAM17 confirm=10.6
CC(C)(C)OC(=O)NCCCCCNC(=O)c1[nH]cnc1C(=O)N[C@@H](Cc1ccccc1)C(=O)OCc1ccccc1	n	11	n	23	n	n	n	n	ADAM10 ctr=41;ADAM17 confirm=21
O=C(Cc1ccccc1)NNC(=O)Cc1ccccc1	n	n	n	n	n	n	x	x
COc1cccc(-c2nnc(NC(=O)c3cccs3)s2)c1	n	n	n	n	n	n	x	x
COc1ccc(S(=O)(=O)N(CC(=O)Nc2ccc(S(=O)(=O)N3CCOCC3)cc2)Cc2ccc(F)cc2)cc1	n	9.4	n	31.9	n	n	n	n	ADAM10 ctr=41.2;ADAM17 confirm=16.5
Cc1cccc(NC(=O)C2C(c3ccccc3)C2(Cl)Cl)c1 (configuration not stated)	n	11.4	n	21.3	n	n	n	n	ADAM10 ctr=24.4;ADAM17 confirm=14.0
Nc1cccc(CCc2ccncc2)c1	n	n	n	21	n	n	n	n
SMILES	MPTP block	ADAM17 inh	SKN-1 block	ADAM10 inh	GRIN3A LBD mod	MT1-MMP act inh	ADAM10 confirm	ADAM17 counter	others
Cc1c(C(=O)NCCC2=CCCCC2)oc2ccc(S(=O)(=O)N3CCC4(CC3)OCCO4)cc12	n	8.9	n	22	n	n	n	n	ADAM10 ctr=n;ADAM17 confirm=10
CCOc1ccc(C(=O)Nc2nnc(C(C)C)s2)cc1OCC	n	n	n	n	n	n	x	x
Cc1cccc([C@@H]2[C@@H]3C(=O)N(Cc4ccccc4)C(=O)[C@@H]3[C@]3(Cc4ccccc4)C(=O)N(c4ccccc4)C(=O)N23)c1	n	n	n	22.4	n	n	n	n
O=C(Cn1cccc1C(=O)c1ccccc1)NCc1cccnc1	n	n	n	n	n	n	x	x
CC(C)CSc1nc2ccccc2c(=O)[nH]1	n	n	n	n	n	n	x	x
COc1ccc(CNC(=O)CN(Cc2ccc(Cl)cc2)S(=O)(=O)c2ccccc2)cc1	n	18.1	n	24.3	n	n	n	n	ADAM10 ctr=n;ADAM17 confirm=14.3
COc1cc(CN2CCCCCC2)cc(Br)c1O	n	n	n	n	n	n	x	x
O=C(Nc1ccc2c(c1)CCC2)c1ccccc1Br	n	n	n	n	n	n	x	x
S=c1[nH]nc(-c2cccnc2)n1-c1ccccc1	n	n	n	n	n	n	x	x
NC(=O)C1=C[C@H](C2CCCCC2)C[C@H](OCc2ccc(CO)cc2)O1	n	8.9	n	20.2	n	n	n	n	ADAM10 ctr=n;ADAM17 confirm=n
